According to ChEMBL document CHEMBL1122501, “Potential antiatherosclerotic agents. 2. (Aralkylamino)- and (alkylamino) benzoic acid analogues of cetaben” (1983):
“And” between values parts separate entries of the source, which are not always exact repeats. Equal entries are not always repeated.

Legend:
[1] = target: T1, Sterol O-acyltransferase 1 (Rattus norvegicus) (UniProt O70536); assay: In vitro inhibitory activity against acyl coenzyme A:cholesterol acyltransferase (ACAT); design: concentration or dose not given beside the values; conditions: concentration not given here
T1 sequence (whole entry): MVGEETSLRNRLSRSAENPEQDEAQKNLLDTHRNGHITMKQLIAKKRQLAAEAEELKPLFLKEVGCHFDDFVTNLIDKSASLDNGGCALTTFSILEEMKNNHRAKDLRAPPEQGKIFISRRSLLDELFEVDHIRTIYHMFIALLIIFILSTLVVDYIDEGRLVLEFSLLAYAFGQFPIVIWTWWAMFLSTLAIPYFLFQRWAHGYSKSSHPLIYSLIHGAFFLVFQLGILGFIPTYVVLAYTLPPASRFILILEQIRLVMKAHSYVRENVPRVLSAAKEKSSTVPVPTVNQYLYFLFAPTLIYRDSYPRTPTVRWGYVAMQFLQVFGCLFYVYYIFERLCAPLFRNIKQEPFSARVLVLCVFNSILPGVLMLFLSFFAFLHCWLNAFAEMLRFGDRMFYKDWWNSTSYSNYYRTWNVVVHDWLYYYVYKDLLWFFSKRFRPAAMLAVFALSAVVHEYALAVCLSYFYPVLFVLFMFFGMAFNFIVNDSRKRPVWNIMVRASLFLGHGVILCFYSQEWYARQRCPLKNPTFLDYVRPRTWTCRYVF
How it was run: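 ACAT enzyme from rat adrenal homogenate in 0.2 M KH2PO4 buffer pH 7.4, 1000g 15 min 5 °C supernatant (microsomal fraction). Supernatant + BSA (50 mg/mL) + compound at final 5.2 μg/mL + buffer preincubated 10 min 37 °C; [14C]oleoyl-CoA (0.4 μCi) added, 30 min 37 °C. Lipids extracted, TLC; cholesteryl ester zone counted. Mean % inhibition vs no-compound control; Student's t test.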

Rattus norvegicus [2] = assay: In vivo Sterol lowering activity at dose as 0.03 % of the diet.; type: functional
How it was run: (§1)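 Male CFE or CD-1 Sprague-Dawley rats, 140-150 g; 8 per control group, 4 per test group. Compound mixed into ground chow (w/w) via MeOH-CHCl3 (1:3) solution, solvent evaporated; controls got solvent-treated chow. Fed ad libitum 5 days, food intake monitored, killed fed and bled. Serum sterols and triglycerides by adapted autoanalyzer methods; mean percent of control, Student's t test.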

Rattus norvegicus [3] = assay: In vivo sterol lowering activity dosed at 0.10 % of the diet; type: functional; how it was run: as §1
Rattus norvegicus [4] = assay: In vivo triglyceride lowering activity dosed at 0.10 % of the diet; type: functional; how it was run: as §1
Rattus norvegicus [5] = assay: In vivo Sterol lowering activity at dose as 0.01 % of the diet.; type: functional; how it was run: as §1
Rattus norvegicus [6] = assay: In vivo Sterol lowering activity at dose as 0.10 % of the diet.; type: functional; how it was run: as §1
Rattus norvegicus [7] = assay: In vivo triglyceride lowering activity, dosed at 0.03 % of the diet; type: functional; how it was run: as §1
Rattus norvegicus [8] = assay: In vivo triglyceride lowering activity, dosed at 0.01 % of the diet.; type: functional; how it was run: as §1

Compound | inhibition [1] | serum sterol, percent of control (Rattus norvegicus [3]) [%] | serum triglycerides, percent of control (Rattus norvegicus [4]) [%] | also measured
C=CCCCCCCCC/C=C/CCCNc1ccc(C(=O)O)cc1 | < 44% | – | – | –
CCOC(=O)c1ccc(NCCCc2ccc(Cl)cc2)cc1 | 42% | 76 | 52 | serum sterol level, percent of control (Rattus norvegicus [2]): 89%; serum sterol, percent of control (Rattus norvegicus [5]): 90%
CCCCCCCCCC/C=C/CCCNc1ccc(C(=O)O)cc1 | < 46% | – | – | –
CCCCCCCCCCCCCCCCNc1ccc(C(=O)O)cc1 | < 53% | – | – | –
CCOC(=O)c1ccc(NCCCCCCc2cccs2)cc1 | 63% | – | – | –
CCCCCCCCCCCCCCCCCCCNc1ccc(C(=O)O)cc1 | < 36% | – | – | –
CCOC(=O)c1ccc(NCCCCCCCCCC/C=C/c2cccs2)cc1 | < 62% | – | – | –
CCCCCCCCCCCCCCCCCNc1ccc(C(=O)OCC)cc1 | – | 111 | – | –
CCCCCCNc1ccc(C(=O)O)cc1 | – | – | – | serum sterol, percent of control (Rattus norvegicus [6]): 94%
CCCCCCCCc1ccc(CCCNc2ccc(C(=O)OCC)cc2)s1 | < 57% | <83 | <46 | –
COc1ccc(CCC(=O)Nc2ccc(C(=O)O)cc2)cc1 | 0% | – | – | –
CCOC(=O)c1ccc(NC(=O)/C=C/c2ccc(OC)cc2)cc1 | 52% | – | – | –
CCOC(=O)c1ccc(N(C)CCCc2ccc(Cl)cc2)cc1 | 53% | – | 49 | serum sterol, percent of control (Rattus norvegicus [6]): 99%
CCCCCCCCCCCCCNc1ccc(C(=O)OCC)cc1 | < 22% | 91 | <70 | –
O=C(O)c1ccc(NCc2ccc(Cl)cc2)cc1 | 15% and 13% | – | – | –
CCN(CCCc1ccc(Cl)cc1)c1ccc(C(=O)O)cc1 | 52% | – | 68 | serum sterol, percent of control (Rattus norvegicus [6]): 83%

Compound | inhibition [1] | serum sterol, percent of control (Rattus norvegicus [3]) [%] | serum triglycerides, percent of control (Rattus norvegicus [4]) [%] | also measured
CCOC(=O)c1ccc(NCCCCCCCCCCCCc2cccs2)cc1 | < 40% | 103 | <46 | –
CCCCCCCCCCCc1nc(CNc2ccc(C(=O)OCC)cc2)c[nH]1 | < 59% | 100 | 83 | –
CCOC(=O)c1ccc(NCCCCCCCCCC/C=C\c2cccs2)cc1 | < 47% | <82 | 72 | –
CCCCCCCCCCCCCNc1ccc(C(=O)O)cc1 | < 29% | – | – | –
O=C(O)c1ccc(NCCCc2ccc(Cl)cc2)cc1 [listing 1 of 2 here] | – | 72 | 50 | serum triglycerides, percent of control (Rattus norvegicus [7]): 54%; serum sterol level, percent of control (Rattus norvegicus [2]): 94%; Diet (Rattus norvegicus [8]): 70%; serum sterol, percent of control (Rattus norvegicus [5]): 94%
O=C([O-])c1ccc(NCCCc2ccc(Cl)cc2)cc1.[Na+] | – | 84 | 52 | serum triglycerides, percent of control (Rattus norvegicus [7]): 60%; serum sterol level, percent of control (Rattus norvegicus [2]): 92%; Diet (Rattus norvegicus [8]): 72%; serum sterol, percent of control (Rattus norvegicus [5]): 94%
CCCCCCCCCCCCNc1ccc(C(=O)O)cc1 | < 21% and 17% | – | – | –
CCCCCCCCCCCCCCCCCCNc1ccc(C(=O)O)cc1 | < 60% | – | – | –
CCCCCCCCCCCCCCCCNc1ccc(C(=O)OC)cc1 | 0% | 97 | 85 | –
CCOC(=O)c1ccc(NCCCc2c(Cl)cccc2Cl)cc1 | 62% | – | 64 | serum sterol, percent of control (Rattus norvegicus [6]): 92%
CCOC(=O)c1ccc(N(CC)CCCc2ccc(Cl)cc2)cc1 | 48% | – | 67 | serum sterol, percent of control (Rattus norvegicus [6]): 86%
CN(CCCc1ccc(Cl)cc1)c1ccc(C(=O)O)cc1 | 24% | – | 74 | serum sterol, percent of control (Rattus norvegicus [6]): 107%
C=C(CCCCCCCCCC)CCCCCNc1ccc(C(=O)OCC)cc1 | 9% | <88 | <56 | –
O=C(O)c1ccc(NCCCc2ccc(Cl)cc2)cc1 [listing 2 of 2 here] | 18% and 19% | – | – | –
COc1ccc(/C=C/C(=O)Nc2ccc(C(=O)O)cc2)cc1 | 20% | – | – | –
